Calls of active or inactive are those of the source. The rule behind the calls is not given here.
What was measured:
Colon carcinoma cell = experiment: Cytotoxicity against human Colon carcinoma cells incubated for 48 hrs by SRB assay; type: functional
How it was run: (§1)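 NCI-60 five-concentration screen: lines seeded 5×10^3–4×10^4 cells/well depending on line; compound diluted in fresh medium at scalar concentrations 0–100 or 0–1000 μM; 48 h exposure, in situ fixation, sulforhodamine B protein staining, optical density read; GI50, TGI and LC50 per NCI procedures; panel mean = mean graph midpoint.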

[1] = Cytotoxicity against human Leukemia cancer cells incubated for 48 hrs by SRB assay; type: functional; conditions: Leukemia cell, read-out: LC50 (the source's name)
How it was run: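 NCI DTP five-concentration screen. Cells were seeded at 5 × 10³–4 × 10⁴ cells/well, depending on the line. Compounds were diluted in fresh medium and added at scalar concentrations over 0–1000 µM or 0–100 µM. After 48 h the cells were fixed in situ, stained with sulforhodamine B, and optical density was read. GI50, TGI and LC50 were derived by NCI procedures, and the panel mean is the mean graph midpoint.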

[2] = tested on: Panel NCI-60 (60 carcinoma cell lines); experiment: Cytostatic activity against human Panel NCI-60 (60 carcinoma cell lines) incubated for 48 hrs by SRB assay; type: functional; how it was run: as §1
Breast cancer cell line = experiment: Cytostatic activity against human Breast cancer cells incubated for 48 hrs by SRB assay; type: functional; how it was run: as §1
Renal cancer cell line [3] = experiment: Cytostatic activity against human Renal cancer cells incubated for 48 hrs by SRB assay; type: functional; how it was run: as §1
[4] = Cytostatic activity against human Leukemia cancer cells incubated for 48 hrs by SRB assay; type: functional, Leukemia cell; how it was run: as §1
Renal cancer cell line [5] = experiment: Cell growth inhibition of human Renal cancer cells incubated for 48 hrs by SRB assay; type: functional; how it was run: as §1
CNS carcinoma cell = experiment: Cell growth inhibition of human CNS carcinoma cells incubated for 48 hrs by SRB assay; type: functional; how it was run: as §1
NSCLC = experiment: Cell growth inhibition of human NSCLC cells incubated for 48 hrs by SRB assay; type: functional; how it was run: as §1
Ovarian cancer cell line = experiment: Cytotoxicity against human Ovarian cancer cells incubated for 48 hrs by SRB assay; type: functional; how it was run: as §1
IGROV-1 [6] = experiment: Cytotoxicity against human IGROV-1 cells assessed as reduction in cell viability incubated for 24 hrs by MTT assay; type: functional, cell-based; conditions: IGROV-1, 24 h
How it was run: (§2)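 IGROV1 and HDFa in RPMI 1640 + 10% FCS, 2 mM glutamine, 37 °C, 5% CO2; seeded 1.5×10^4/well, after 24 h exposed 24 h to 0.010–500 μM (DMSO ≤0.1%). MTT 0.2 mg/mL in PBS 2 h at 37 °C, absorbance 570 nm; IC50 from dose-response, three independent experiments each in triplicate; SI = HDFa IC50/IGROV1 IC50.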

[7] = Selectivity index, ratio of IC50 for human HDFa cells to IC50 for human IGROV-1 cells; type: functional; how it was run: as §2
IGROV-1 [8] = experiment: Antiproliferative activity against human IGROV-1 cells at 5 uM incubated upto 48 hrs by quantitative phase imaging microscopy; type: functional, cell-based
How it was run: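 Quantitative phase imaging on IGROV1 seeded 4×10^3/well, 24 h later given 5 μM (six replicates; DMSO ≤0.1% final). Images hourly for 2 days at 37 °C, 5% CO2. Cell count and confluence normalized to experiment start; doubling time derived from growth.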

IGROV-1 [9] = experiment: Induction of cell cycle arrest in human IGROV-1 cells assessed as increase in cell accumulation at G0/G1 phase at 5 uM incubated for 24 hrs by PI staining based flow cytometry relative to control; type: functional
How it was run: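 IGROV1 plated 2×10^4 cells/cm², after 24 h given 5 μM for 24 h; cells detached, PBS-washed, stained 30 min at room temperature in dark with 50 μg/mL propidium iodide, 10 μg/mL RNase, 0.01% Igepal, 0.1% sodium citrate; DNA content by flow cytometry, phase percentages versus untreated.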

[10] = Upregulation of histone H4 acetylation in human IGROV-1 cells incubated for 6 hrs by Western blot analysis relative to control; type: functional
How it was run: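 IGROV1 seeded 1.5×10^4 cells/cm², after 48 h exposed 6 h to 5 μM final; histones acid-extracted (0.4 N H2SO4) from nuclei isolated with 10 mM butyrate washes, acetone-precipitated, 15% SDS-PAGE, blotted with anti-acetyl-lysine; densitometry normalized to histone H1, percent of vehicle, mean ± SD of three experiments.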

IGROV-1 [11] = experiment: Downregulation of ITAG5 mRNA level in human IGROV-1 cells at 5 uM incubated for 6 hrs by RT-PCR analysis; type: functional, cell-based
How it was run: (§3)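 IGROV1 given 5 μM versus vehicle; RNA extracted by spin column, reverse transcribed, CCND1, CDKN1A and ITAG5 transcripts quantified by qRT-PCR as fold change versus vehicle; at least triplicate, Student's t-test, p<0.05.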

IGROV-1 [12] = experiment: Effect on p21 mRNA level in human IGROV-1 cells at 5 uM incubated for 6 hrs by RT-PCR analysis; type: functional, cell-based; how it was run: as §3
IGROV-1 [13] = experiment: Effect on p21 level in human IGROV-1 cells at 5 uM incubated for 6 hrs by Western blot analysis; type: functional, cell-based
IGROV-1 [14] = experiment: Induction of DNA damage in human IGROV-1 cells assessed as increase in gamma-H2AX phosphorylation at 5 uM pretreated for 24 hrs followed by UV exposure for 6 hrs by Western blot analysis; type: functional, cell-based; conditions: time 30.0 hrs
How it was run: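 IGROV1 pretreated 24 h with 5 μM, then UV-irradiated with a 7.5 W lamp for 3 min; UV alone as positive control. Cyclin D1 and RAD51 by RIPA-lysate Western blot normalized to α-tubulin; γH2AX by acid-extracted histone blot normalized to H1; percent of vehicle, mean ± SD, three experiments.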

HDFa (Homo sapiens) = experiment: Antiproliferative activity against human HDFa cells assessed as doubling time at 5 uM measured after 48 hrs (reference value: 35 hrs)

CC(C)(C)c1cc(/C=C2/C(=O)Nc3cc(Cl)ccc32)c(O)c(/C=C2/C(=O)Nc3cc(Cl)ccc32)c1
GI (Colon carcinoma cell): 37.15 µM | CC50 [1]: 97.7 µM | GI [2]: 12.02 µM | TGI (Breast cancer cell line): 13.2 µM | GI (Renal cancer cell line [3]): 11.22 µM | GI [4]: 18.62 µM | GI50 (Renal cancer cell line [5]): 2690 nM | GI50 (CNS carcinoma cell): 2750 nM | GI (NSCLC): 3.63 µM | GI (Ovarian cancer cell line): 30.9 µM | IC50 (IGROV-1 [6]): 6.06 µM | Ratio IC50 [7]: 3.64 | Activity (IGROV-1 [8]): Active | Activity (IGROV-1 [9]): 13.4% | Activity [10]: 68.5% | Activity (IGROV-1 [11]): Active | Activity (IGROV-1 [12]): inactive | Activity (IGROV-1 [13]): inactive | Activity (IGROV-1 [14]): Active | Time (HDFa (Homo sapiens)): 56 h

Source: ChEMBL document CHEMBL5500359, “Identification of a new bisindolinone arresting IGROV1 cells proliferation” (Eur J Med Chem, 2024)
